Activity calls are given as the source filed them. The rule behind the calls is not given here.
Tests used:
[1] = species on record: Mus musculus; assay: Induction of NeuroD2 mRNA expression in mouse C17.2 cells at 20 uM incubated for 4 days by real-time RT-PCR method; assay type: functional, cell-based
Method in brief: (§1)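 Mouse C17.2 neural stem cells were treated at 20 μM for 4 days, with baicalin (20 μM) as positive control. Total RNA was isolated and Ngn2, Ngn1, NeuroD2 and NT3 transcripts were quantified by real-time RT-PCR. mRNA levels were normalized to GAPDH; SD shown.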

[2] = tested on: C3H 10T1/2; assay: Activation of 1650 bp mouse Ngn2 promoter activity expressed in mouse C3H10T1/2 cells at 2.5 to 20 uM incubated for 24 hrs by luciferase reporter gene assay; assay type: cell-based
Method in brief: (§2)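 C3H10T1/2 mesenchymal progenitor cells stably transfected with a luciferase reporter carrying the mouse Ngn2 promoter region (1650 bp). Cells were exposed for 24 h in 0.1% DMSO, with DMSO as negative control and baicalin (100 μM) as positive control. Luciferase output was read, n = 3, SD. Cytotoxicity to the same cells was measured in parallel by fluorimetric microculture assay (esterase hydrolysis of fluorescein diacetate).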

[3] = species on record: Mus musculus; assay: Induction of NT3 mRNA expression in mouse C17.2 cells at 20 uM incubated for 4 days by real-time RT-PCR method; assay type: functional, cell-based; method in brief: as §1
[4] = tested on: C3H 10T1/2; assay: Activation of 1650 bp mouse Ngn2 promoter activity expressed in mouse C3H10T1/2 cells at 20 uM incubated for 24 hrs by luciferase reporter gene assay relative to baicalin; assay type: cell-based; method in brief: as §2
[5] = species on record: Mus musculus; assay: Induction of cell differentiation of mouse C17.2 cells assessed as appearance of differentiated cell bodies; assay type: functional
[6] = species on record: Mus musculus; assay: Induction of Ngn1 mRNA expression in mouse C17.2 cells at 20 uM incubated for 4 days by real-time RT-PCR method; assay type: functional, cell-based; method in brief: as §1
[7] = species on record: Mus musculus; assay: Induction of Ngn2 mRNA expression in mouse C17.2 cells at 20 uM incubated for 4 days by real-time RT-PCR method; assay type: functional, cell-based; method in brief: as §1
[8] = tested on: C3H 10T1/2; assay: Activation of 1650 bp mouse Ngn2 promoter activity expressed in mouse C3H10T1/2 cells at 20 uM incubated for 24 hrs by luciferase reporter gene assay relative to untreated control; assay type: cell-based; method in brief: as §2
[9] = tested on: C3H 10T1/2; assay: Activation of 1650 bp mouse Ngn2 promoter activity expressed in mouse C3H10T1/2 cells at 100 uM incubated for 24 hrs by luciferase reporter gene assay relative to untreated control; assay type: cell-based; method in brief: as §2

SMILES	Activity [1]	Activity [2]	Activity [3]	fold change (FC) [4]	Activity [5]	Activity [6]	Activity [7]	fold change (FC) [8]	fold change (FC) [9]
OCc1cc(O)c2nc3ccccc3cc2c1	Active	Dose-dependent effect	Active	1.9	Active	Active	Active	2.8	
OCc1ccc2nc3c(O)cccc3cc2c1	Active	inactive	Active		Active	Active	Active		
O=C(O)[C@H]1O[C@@H](Oc2cc3oc(-c4ccccc4)cc(=O)c3c(O)c2O)[C@H](O)[C@@H](O)[C@@H]1O									1.5
OCc1cc(O)c2nc3c(O)cccc3cc2c1		inactive							

Reference: ChEMBL document CHEMBL3421613, “Inubosins A, B, and C are acridine alkaloids isolated from a culture of Streptomyces sp. IFM 11440 with Ngn2 promoter activity” (J Nat Prod, 2015)
